Measurements: ChEMBL document CHEMBL1123384, “Studies of the antitumor activity of (2-alkoxyalkyl)- and (2-alkoxyalkenyl)phosphocholines” (J Med Chem, 1986)
≈ marks a conversion by molar mass, not a printed value. Calls of active or inactive are those of the source. The calls are words filed in the database; no cut-off is given here.

Legend:
CCRF-CEM = experiment: In vitro inhibition of CCRF-CEM cell proliferation; assay type: functional, cell-based; conditions: Homo sapiens
Outline: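 Human leukaemia CCRF-CEM cells were grown in RPMI 1640 with 10% dialysed FBS, 16 mM HEPES and 8 mM MOPS, at 4.8 × 10^4 cells per well, in duplicate with several concentrations. Compounds came from a 4 mg/mL Me2SO (or ethanol) stock. After 72 h of continuous exposure (5% CO2), cells were counted on a Coulter counter. IC50 was read from dose–response curves against untreated controls.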

X5563 [1] = experiment: Compound was tested in vivo for inhibition of tumor growth of X5,563 myeloma at dose of 17 mg/kg; Number of toxic deaths over total number of mice per group (T/C), 3/10; assay type: functional; conditions: Mus musculus
X5563 [2] = experiment: Compound was tested in vivo for inhibition of tumor growth of X5,563 myeloma at dose of 25 mg/kg; Number of toxic deaths over total number of mice per group (T/C), 2/10; assay type: functional; conditions: Mus musculus
X5563 [3] = experiment: Compound was tested in vivo for inhibition of tumor growth of X5,563 myeloma at dose of 35 mg/kg; Number of toxic deaths over total number of mice per group (T/C), 4/10; assay type: functional; conditions: Mus musculus
Mus musculus [4] = species on record: Mus musculus; experiment: Compound was evaluated for the induction of cytotoxic macrophages at concentration of 0.01 ug/mL; assay type: functional
Outline: (§1)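 Peptone-elicited peritoneal macrophages were taken from C3Heb/FeJ mice (6–8 weeks) 3 days after ip peptone broth. About 4 × 10^5 cells per well were made adherent (90 min) and washed. Compound (3 mg/mL Me2SO stock, diluted in RPMI-1640 + 20% FCS) was added with 4 × 10^4 P815 mastocytoma cells, about 10:1 macrophage:target, at 37 °C, 5% CO2. After 48 h, nonadherent cells were counted by trypan blue. % cytotoxicity = (A−B)/A × 100, corrected for direct drug toxicity on targets. Mean of three experiments.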

Mus musculus [5] = species on record: Mus musculus; experiment: Compound was evaluated for the induction of cytotoxic macrophages at concentration of 0.1 ug/mL; assay type: functional; outline: as §1
Mus musculus [6] = species on record: Mus musculus; experiment: Compound was evaluated for the induction of cytotoxic macrophages at concentration of 1 ug/mL; assay type: functional; outline: as §1
X5563 [7] = experiment: Compound was tested in vivo for inhibition of tumor growth of X5,563 myeloma at dose of 5 mg/kg; Number of toxic deaths over total number of mice per group (T/C), 4/10; assay type: functional; conditions: Mus musculus
X5563 [8] = experiment: Compound was tested in vivo for inhibition of tumor growth of X5,563 myeloma at dose of 17 mg/kg; Number of toxic deaths over total number of mice per group (T/C), 0/10; assay type: functional; conditions: Mus musculus
X5563 [9] = experiment: Compound was tested in vivo for inhibition of tumor growth of X5,563 myeloma at dose of 25 mg/kg; Number of toxic deaths over total number of mice per group (T/C), 0/9; assay type: functional; conditions: Mus musculus
X5563 [10] = experiment: Compound was tested in vivo for inhibition of tumor growth of X5,563 myeloma at dose of 35 mg/kg; Number of toxic deaths over total number of mice per group (T/C), 0/9; assay type: functional; conditions: Mus musculus
X5563 [11] = experiment: Compound was tested in vivo for inhibition of tumor growth of X5,563 myeloma at dose of 17 mg/kg; Number of toxic deaths over total number of mice per group (T/C), 1/10; assay type: functional; conditions: Mus musculus
X5563 [12] = experiment: Compound was tested in vivo for inhibition of tumor growth of X5,563 myeloma at dose of 25 mg/kg; Number of toxic deaths over total number of mice per group (T/C), 0/10; assay type: functional; conditions: Mus musculus
X5563 [13] = experiment: Compound was tested in vivo for inhibition of tumor growth of X5,563 myeloma at dose of 35 mg/kg; Number of toxic deaths over total number of mice per group (T/C), 2/9; assay type: functional; conditions: Mus musculus
6C3HED = experiment: Compound was evaluated for the antitumor activity against 6C3HED lymphosarcoma for ip administration and daily x 8 schedule; Number of toxic deaths over total number of mice per group (T/C), 0/10 at dose of 35 mg/kg; assay type: functional; conditions: Mus musculus, route intraperitoneal
AC755 = experiment: Compound was evaluated for the antitumor activity against AC755 breast carcinoma for ip administration and daily x 10 schedule; Number of toxic deaths over total number of mice per group (T/C), 1/7 at dose of 25 mg/kg; assay type: functional; conditions: Mus musculus, route intraperitoneal
B16 = experiment: Compound was evaluated for the antitumor activity against B-16 melanoma; Inactive; assay type: functional, cell-based; conditions: Mus musculus
C6 = experiment: Compound was evaluated for the antitumor activity against C-6 colon for ip administration and daily x 10; 5-day delay schedule; Number of toxic deaths over total number of mice per group (T/C), 1/10 at dose of 17 mg/kg; assay type: functional; conditions: Mus musculus, 120 h, route intraperitoneal
C3H = experiment: Compound was evaluated for the antitumor activity against C3H mammary carcinoma for ip administration and daily x 10 schedule; Number of toxic deaths over total number of mice per group (T/C), 1/10 at dose of 25 mg/kg; assay type: functional; conditions: Mus musculus, route intraperitoneal
M-5 = experiment: Compound was evaluated for the antitumor activity against M-5 ovarian carcinoma for ip administration and daily x 10; % day delay schedule.; assay type: functional, Mus musculus
P388 = experiment: Compound was evaluated for the antitumor activity against P-388 leukemia; Inactive; assay type: functional, cell-based; conditions: Mus musculus
Outline: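 P-388 leukaemia: DBA/2 mice were inoculated ip with 1 × 10^6 cells. Compounds were suspended in 2.5% Emulphor in 0.9% saline and given as indicated. Mean life span of treated groups was compared with controls.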

X5563 [14] = experiment: Compound was tested in vivo for inhibition of tumor growth of X5,563 myeloma at dose of 25 mg/kg; Number of toxic deaths over total number of mice per group (T/C), 1/10; assay type: functional; conditions: Mus musculus
[15] = Compound was evaluated for the antitumor activity against X5563 plasma cell myeloma for po administration and daily x 10 schedule; Number of toxic deaths over total number of mice per group (T/C), 0/10 at dose of 50 mg/kg; assay type: functional; conditions: Mus musculus
[16] = Compound was evaluated for the antitumor activity against X5563 plasma cell myeloma for ip administration and days x10; Number of toxic deaths over total number of mice per group (T/C), 0/10 at dose of 25 mg/kg; assay type: functional; conditions: Mus musculus, route intraperitoneal
[17] = Compound was evaluated for the antitumor activity against X5563 plasma cell myeloma for iv administration and days 4,8,12; Number of toxic deaths over total number of mice per group (T/C), 1/10 at dose of 50 mg/kg; assay type: functional; conditions: Mus musculus
C-6 colon (Mus musculus) = experiment: Compound was evaluated for the antitumor activity against C-6 colon for ip administration and days 4,8,12; Number of toxic deaths over total number of mice per group (T/C), 1/10 at dose of 50 mg/kg
X5563 [18] = experiment: Compound was tested in vivo for inhibition of tumor growth of X5,563 myeloma at dose of 50 mg/kg; Number of toxic deaths over total number of mice per group (T/C), 1/10; assay type: functional; conditions: Mus musculus
X5563 [19] = experiment: Compound was tested in vivo for inhibition of tumor growth of X5,563 myeloma at dose of 70 mg/kg; Number of toxic deaths over total number of mice per group (T/C), 9/10; assay type: functional; conditions: Mus musculus
X5563 [20] = experiment: Compound was tested in vivo for inhibition of tumor growth of X5,563 myeloma at dose of 70 mg/kg; Number of toxic deaths over total number of mice per group (T/C), 2/10; assay type: functional; conditions: Mus musculus
[21] = Compound was tested in vivo for inhibition of tumor growth of X5,563 myeloma at dose of 35 mg/kg; Number of toxic deaths over total number of mice per group (T/C), 3/10; assay type: functional; conditions: Mus musculus, X5563
X5563 [22] = experiment: Compound was tested in vivo for inhibition of tumor growth of X5,563 myeloma at dose of 50 mg/kg; Number of toxic deaths over total number of mice per group (T/C), 9/10; assay type: functional; conditions: Mus musculus

## CCCCCCCCCCCCCCC(COP(=O)([O-])OCC[N+](C)(C)C)OCC (centres undefined)
CCRF-CEM
  IC50: 5.4 µg/mL (≈ 12 µM)
X5563 [1]
  inhibition in vivo at 17 mg/kg: 7%
X5563 [2]
  inhibition in vivo at 25 mg/kg: 17%
X5563 [3]
  inhibition in vivo at 35 mg/kg: 80%

## CCCCCCCCCCCCCCCCOC[C@H](COP(=O)([O-])OCC[N+](C)(C)C)OCC
CCRF-CEM
  IC50: 2.9 µg/mL (≈ 5.69 µM)
Mus musculus [4]
  Macrophage cytotoxicity: 4%
Mus musculus [5]
  Macrophage cytotoxicity: 5%
Mus musculus [6]
  Macrophage cytotoxicity: 31%
X5563 [7]
  inhibition in vivo at 5 mg/kg: 18%

## CCCCCCC(COP(=O)([O-])OCC[N+](C)(C)C)OCC (centres undefined)
CCRF-CEM
  IC50: > 200 µg/mL
Mus musculus [4]
  Macrophage cytotoxicity: 0%
Mus musculus [5]
  Macrophage cytotoxicity: 0%
Mus musculus [6]
  Macrophage cytotoxicity: 0%
X5563 [8]
  inhibition in vivo at 17 mg/kg: 17%
X5563 [9]
  inhibition in vivo at 25 mg/kg: 16%
X5563 [10]
  inhibition in vivo at 35 mg/kg: 17%

## CCCCCCCCCCCCCCCCCC[C@@H](O)COP(=O)([O-])OCC[N+](C)(C)C
CCRF-CEM
  IC50: > 20 µg/mL

## CCCCCCCCCCCCCCCCCCCCCCCC(COP(=O)([O-])OCC[N+](C)(C)C)OCC (centres undefined)
Mus musculus [4]
  Macrophage cytotoxicity: 0%
Mus musculus [5]
  Macrophage cytotoxicity: 2%
Mus musculus [6]
  Macrophage cytotoxicity: 0%

## CCCCCCCCCCC(COP(=O)([O-])OCC[N+](C)(C)C)OCC (centres undefined)
CCRF-CEM
  IC50: 55 µg/mL (≈ 139 µM)
Mus musculus [4]
  Macrophage cytotoxicity: 1%
Mus musculus [5]
  Macrophage cytotoxicity: 2%
Mus musculus [6]
  Macrophage cytotoxicity: 32%
X5563 [11]
  inhibition in vivo at 17 mg/kg: 41%
X5563 [12]
  inhibition in vivo at 25 mg/kg: 39%
X5563 [13]
  inhibition in vivo at 35 mg/kg: 45%

## CCCCCCCCCCCCCCCCCCC(COP(=O)([O-])OCC[N+](C)(C)C)OCC (centres undefined)
6C3HED
  inhibition in vivo at 35 mg/kg: 85%
AC755
  inhibition in vivo at 25 mg/kg: 42%
B16
  inhibition: inactive
C6
  inhibition in vivo at 17 mg/kg: 56%
CCRF-CEM
  IC50: 0.8 µg/mL (≈ 1.58 µM)
C3H
  inhibition in vivo at 25 mg/kg: 37%
M-5
  Inhibition: 22%
Mus musculus [4]
  Macrophage cytotoxicity: 1%
Mus musculus [5]
  Macrophage cytotoxicity: 37%
Mus musculus [6]
  Macrophage cytotoxicity: 29%
P388
  inhibition: inactive
X5563 [8]
  inhibition in vivo at 17 mg/kg: 65%
X5563 [14]
  inhibition in vivo at 25 mg/kg: 80%
X5563 [3]
  inhibition in vivo at 35 mg/kg: 95%
[15]
  inhibition in vivo at 50 mg/kg: 56%
[16]
  inhibition in vivo at 25 mg/kg: 77%
[17]
  inhibition in vivo at 50 mg/kg: 43%
C-6 colon (Mus musculus)
  inhibition in vivo at 50 mg/kg: 31%

## CCCCCCCCCCCCCCCCCCC(COP(=O)([O-])OCC[N+](C)(C)C)OC (centres undefined)
CCRF-CEM
  IC50: 1.5 µg/mL (≈ 3.04 µM)

## CCCCCCCC/C=C\CCCCCCCC(COP(=O)([O-])OCC[N+](C)(C)C)OCC (centres undefined)
CCRF-CEM
  IC50: 1.6 µg/mL (≈ 3.25 µM)
X5563 [18]
  inhibition in vivo at 50 mg/kg: 47%
X5563 [19]
  inhibition in vivo at 70 mg/kg: 67%

## CCCCC/C=C\C/C=C\CCCCCCCC(COP(=O)([O-])OCC[N+](C)(C)C)OCC (centres undefined)
CCRF-CEM
  IC50: 6 µg/mL (≈ 12.3 µM)
X5563 [20]
  inhibition in vivo at 70 mg/kg: 31%

## CCCCCCCCCCCCCCCCCC[C@H](COP(=O)([O-])OCC[N+](C)(C)C)OC(C)=O
CCRF-CEM
  IC50: 0.9 µg/mL (≈ 1.73 µM)
Mus musculus [4]
  Macrophage cytotoxicity: 0%
Mus musculus [5]
  Macrophage cytotoxicity: 0%
Mus musculus [6]
  Macrophage cytotoxicity: 23%
X5563 [8]
  inhibition in vivo at 17 mg/kg: 57%
X5563 [2]
  inhibition in vivo at 25 mg/kg: 39%
[21]
  inhibition in vivo at 35 mg/kg: 68%
X5563 [22]
  inhibition in vivo at 50 mg/kg: 100%
